How the values were obtained:
[1] = Metabolic stability in Sprague-Dawley rat whole blood at 400 uCi after 2 hrs; type: ADME, tissue-based; details: read-out: Stability
Method in brief: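 Heparinized whole blood (5 mL) from a mature male Sprague-Dawley rat incubated with ~400 μCi [18F]tracer at 37 °C for 5 min to 2 h. Aliquots lysed with 3 volumes of ethanol and centrifuged; supernatant and pellet gamma-counted. Supernatant species analysed by silica TLC (ethyl acetate), identified by co-elution with non-radioactive standard.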

[2] = Metabolic stability in Sprague-Dawley rat plasma assessed as parent compound remaining at 400 uCi, iv after 5 mins by HPLC; type: ADME, organism-based; details: read-out: Stability
Method in brief: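 Anesthetized male Sprague-Dawley rat given 400 μCi [18F]tracer in 10% ethanol/saline i.v. via tail vein. Blood drawn by cardiac puncture at 5 and 30 min. Plasma separated by centrifugation, treated with 3 equivalents of acetonitrile and centrifuged; supernatant filtered and analysed by HPLC. Samples kept on ice.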

[3] = test system: Blood; assay: Biodistribution in C57BL/6N mouse blood at 50 uCi/110 uL, iv after 1 hr; type: ADME, organism-based; details: in vivo
Method in brief: (§1)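 Untreated (control) male C57BL/6N mice aged 6-8 weeks. HPLC-purified tracer, ~50 μCi in 10% ethanol/saline, given i.v. via the tail vein. Mice were sacrificed at 5 min, 30 min, 1 h and 2 h post-injection. Tissues were removed, weighed and gamma-counted against diluted injectate standards. Data are %ID/g, mean ± SD, n = 4.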

[4] = test system: Blood; assay: Biodistribution in C57BL/6N mouse blood at 50 uCi/110 uL, iv after 2 hrs; type: ADME, organism-based; details: in vivo; method in brief: as §1
[5] = test system: Lung; assay: Biodistribution in LPS treated C57BL/6N mouse lung at 50 uCi/110 uL, iv administered 6 hrs […] LPS challenge measured after 5 mins post drug dose; type: ADME, organism-based; details: in vivo
Method in brief: (§2)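 Male C57BL/6N mice, 6-8 weeks; LPS (E. coli O127:B8) in PBS, 10 mg/kg i.v., given 6 h before tracer. HPLC-purified [18F]tracer ~50 μCi in 10% ethanol/saline i.v. via tail vein. Killed at 5 min, 30 min, 1 h or 2 h; tissues weighed and gamma-counted against diluted injectate standards. Reported as %ID/g, mean ± SD, n = 4.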

[6] = test system: Lung; assay: Biodistribution in LPS treated C57BL/6N mouse lung at 50 uCi/110 uL, iv administered 6 hrs […] LPS challenge measured after 30 mins post drug dose; type: ADME, organism-based; details: in vivo, 0.5 h; method in brief: as §2
[7] = test system: Liver; assay: Biodistribution in LPS treated C57BL/6N mouse liver at 50 uCi/110 uL, iv administered 6 hrs […] LPS challenge measured after 5 mins post drug dose; type: ADME, organism-based; details: in vivo; method in brief: as §2
[8] = test system: Liver; assay: Biodistribution in LPS treated C57BL/6N mouse liver at 50 uCi/110 uL, iv administered 6 hrs […] LPS challenge measured after 30 mins post drug dose; type: ADME, organism-based; details: in vivo, 0.5 h; method in brief: as §2
[9] = test system: Liver; assay: Biodistribution in C57BL/6N mouse liver at 50 uCi/110 uL, iv after 30 mins; type: ADME, organism-based; details: in vivo, 0.5 h; method in brief: as §1
[10] = test system: Liver; assay: Biodistribution in LPS treated C57BL/6N mouse liver at 50 uCi/110 uL, iv administered 6 hrs […] LPS challenge measured after 1 hr post drug dose; type: ADME, organism-based; details: in vivo; method in brief: as §2
[11] = test system: Kidney; assay: Biodistribution in LPS treated C57BL/6N mouse kidney at 50 uCi/[…], iv administered […] measured after 5 mins post drug dose; type: ADME, organism-based; details: in vivo; method in brief: as §2
[12] = test system: Kidney; assay: Biodistribution in LPS treated C57BL/6N mouse kidney at 50 uCi/110 uL, iv administered 6 hrs […] LPS challenge measured after 30 mins post drug dose; type: ADME, organism-based; details: in vivo, 0.5 h; method in brief: as §2
[13] = test system: Kidney; assay: Biodistribution in C57BL/6N mouse kidney at 50 uCi/110 uL, iv after 30 mins; type: ADME, organism-based; details: in vivo, 0.5 h; method in brief: as §1
[14] = test system: Kidney; assay: Biodistribution in LPS treated C57BL/6N mouse kidney at 50 uCi/110 uL, iv administered 6 hrs […] LPS challenge measured after 2 hrs post drug dose; type: ADME, organism-based; details: in vivo; method in brief: as §2
[15] = test system: Kidney; assay: Biodistribution in C57BL/6N mouse kidney at 50 uCi/110 uL, iv after 2 hrs; type: ADME, organism-based; details: in vivo; method in brief: as §1
[16] = test system: Blood; assay: Biodistribution in C57BL/6N mouse blood at 50 uCi/110 uL, iv after 5 mins; type: ADME, organism-based; details: in vivo; method in brief: as §1
[17] = test system: Blood; assay: Biodistribution in C57BL/6N mouse blood at 50 uCi/110 uL, iv after 30 mins; type: ADME, organism-based; details: in vivo, 0.5 h; method in brief: as §1
[18] = test system: Mus musculus; assay: Biodistribution in LPS treated C57BL/6N mouse at 5 uCi, iv co-administered with nonselective NOS inhibitor 2-amino-4-methylpyridine measured after 1 hr; type: ADME, organism-based; details: in vivo
[19] = test system: Muscle tissue; assay: Biodistribution in LPS treated C57BL/6N mouse muscle at 50 uCi/110 uL, iv administered 6 hrs […] LPS challenge measured after 30 mins post drug dose; type: ADME, organism-based; details: in vivo, 0.5 h; method in brief: as §2
[20] = test system: Muscle tissue; assay: Biodistribution in C57BL/6N mouse muscle at 50 uCi/110 uL, iv after 30 mins; type: ADME, organism-based; details: in vivo, 0.5 h; method in brief: as §1
[21] = test system: Muscle tissue; assay: Biodistribution in C57BL/6N mouse muscle at 50 uCi/110 uL, iv after 1 hr; type: ADME, organism-based; details: in vivo; method in brief: as §1
[22] = test system: Muscle tissue; assay: Biodistribution in LPS treated C57BL/6N mouse muscle at 50 uCi/110 uL, iv administered 6 hrs […] LPS challenge measured after 2 hrs post drug dose; type: ADME, organism-based; details: in vivo; method in brief: as §2
[23] = test system: Muscle tissue; assay: Biodistribution in C57BL/6N mouse muscle at 50 uCi/110 uL, iv after 2 hrs; type: ADME, organism-based; details: in vivo; method in brief: as §1
[24] = test system: Heart; assay: Biodistribution in LPS treated C57BL/6N mouse heart at 50 uCi/110 uL, iv administered 6 hrs […] LPS challenge measured after 30 mins post drug dose; type: ADME, organism-based; details: in vivo, 0.5 h
Method in brief: (§3)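 Male C57BL/6N mice aged 6-8 weeks received E. coli O127:B8 LPS in PBS, 10 mg/kg i.v., 6 h before tracer. Tracer ~50 μCi in 10% ethanol/saline, i.v. tail vein. Sacrifice was at 5 min, 30 min, 1 h or 2 h post-injection. Organs were weighed and gamma-counted with injectate standards. Data are %ID/g, mean ± SD, n = 4.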

[25] = test system: Heart; assay: Biodistribution in C57BL/6N mouse heart at 50 uCi/110 uL, iv after 30 mins; type: ADME, organism-based; details: in vivo, 0.5 h; method in brief: as §1
[26] = test system: Heart; assay: Biodistribution in LPS treated C57BL/6N mouse heart at 50 uCi/110 uL, iv administered 6 hrs […] LPS challenge measured after 1 hr post drug dose; type: ADME, organism-based; details: in vivo; method in brief: as §3
[27] = test system: Heart; assay: Biodistribution in C57BL/6N mouse heart at 50 uCi/110 uL, iv after 2 hrs; type: ADME, organism-based; details: in vivo; method in brief: as §1
[28] = test system: Brain; assay: Biodistribution in LPS treated C57BL/6N mouse brain at 50 uCi/110 uL, iv administered 6 hrs […] LPS challenge measured after 1 hr post drug dose; type: ADME, organism-based; details: in vivo; method in brief: as §3
[29] = test system: Brain; assay: Biodistribution in C57BL/6N mouse brain at 50 uCi/110 uL, iv after 1 hr; type: ADME, organism-based; details: in vivo; method in brief: as §1
[30] = test system: Bone; assay: Biodistribution in C57BL/6N mouse bone at 50 uCi/110 uL, iv after 5 mins; type: ADME, organism-based, Bone element; details: in vivo; method in brief: as §1
[31] = test system: Bone; assay: Biodistribution in C57BL/6N mouse bone at 50 uCi/110 uL, iv after 30 mins; type: ADME, organism-based, Bone element; details: in vivo, 0.5 h; method in brief: as §1
[32] = test system: Bone; assay: Biodistribution in LPS treated C57BL/6N mouse bone at 50 uCi/110 uL, iv administered 6 hrs before LPS challenge measured after 1 hr post drug dose; type: ADME, organism-based, Bone element; details: in vivo, in the assay text read “6 hrs after LPS challenge” for “6 hrs before LPS challenge”; method in brief: as §3
[33] = test system: Bone; assay: Biodistribution in C57BL/6N mouse bone at 50 uCi/110 uL, iv after 1 hr; type: ADME, organism-based, Bone element; details: in vivo; method in brief: as §1

Cc1cc(N)nc(CC(C)[18F])c1 (stereo not drawn)
remaining at 2 h, 400 uCi [1]: 75% | remaining at 5 min [2]: 40.3% | Drug uptake [3]: 0.31 % ID/g | Drug uptake [4]: 0.27 % ID/g | Drug uptake [5]: 4.32 % ID/g | Drug uptake [6]: 1.84 % ID/g | Drug uptake [7]: 24.6 % ID/g | Drug uptake [8]: 7.06 % ID/g | Drug uptake [9]: 10.7 % ID/g | Drug uptake [10]: 2.63 % ID/g | Drug uptake [11]: 26.7 % ID/g | Drug uptake [12]: 10.9 % ID/g | Drug uptake [13]: 7.3 % ID/g | Drug uptake [14]: 0.91 % ID/g | Drug uptake [15]: 0.8 % ID/g | Drug uptake [16]: 2.37 % ID/g | Drug uptake [17]: 1.22 % ID/g | Activity [18]: Not Active | Drug uptake [19]: 1.06 % ID/g | Drug uptake [20]: 0.71 % ID/g | Drug uptake [21]: 0.27 % ID/g | Drug uptake [22]: 0.23 % ID/g | Drug uptake [23]: 0.34 % ID/g | Drug uptake [24]: 1.02 % ID/g | Drug uptake [25]: 0.6 % ID/g | Drug uptake [26]: 0.41 % ID/g | Drug uptake [27]: 0.08 % ID/g | Drug uptake [28]: 0.19 % ID/g | Drug uptake [29]: 0.11 % ID/g | Drug uptake [30]: 1.52 % ID/g | Drug uptake [31]: 2.26 % ID/g | Drug uptake [32]: 4.3 % ID/g | Drug uptake [33]: 2.57 % ID/g
